The values below come from PubChem BioAssay AID588487 (The Scripps Research Institute Molecular Screening Center, 2011).

What all share (assay): PAD1-4 inhibition by competitive ABPP, late-stage follow-up, orthogonal assay for PAD4 inhibitor project, biochemical, fluorescence, gel-based ABPP, HTS hits (AID 588487)
Assay [1] deals with Protein-arginine deiminase type-2 (Homo sapiens) (UniProt Q9Y2J8). Particulars: recombinant PAD1-4, gel-based ABPP, RFA probe fluorescence; PAD2; at 10 µM; stronger effect = higher value. In short, it runs like this:
(§1)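 System: Recombinant PAD1, PAD2, PAD3 or PAD4 | Input: PAD enzyme 10 µM | Probe or stimulus: RFA fluorescent probe at 1 µM | Compound: One 10 µM dose per compound | Schedule: 15 min compound pre-incubation plus 30 min probe step, 37 °C | Detection: in-gel fluorescence scan of probe-labeled PAD band after SDS-PAGE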

The target in assay [2] is Protein-arginine deiminase type-1 (Homo sapiens) (UniProt Q9ULC6). Particulars: recombinant PAD1-4, gel-based ABPP, RFA probe fluorescence; PAD1; at 10 µM; stronger effect = higher value. An outline of the steps: as §1
For assay [3], the target named is Protein-arginine deiminase type-4 (Homo sapiens) (UniProt Q9UM07). Particulars: recombinant PAD1-4, gel-based ABPP, RFA probe fluorescence; PAD4; at 10 µM; stronger effect = higher value. An outline of the steps: as §1
Assay [4] has as its target Protein-arginine deiminase type-3 (Homo sapiens) (UniProt Q9ULW8). As to conditions: recombinant PAD1-4, gel-based ABPP, RFA probe fluorescence; PAD3; at 10 µM; stronger effect = higher value. An outline of the steps: as §1

Calls of active or inactive are those of the source.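 Rule for the calls: active = inhibition of at least 50% against any of four protein arginine deiminase enzymes; inactive = the rest.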

Sequence of Protein-arginine deiminase type-2 (Homo sapiens) (Q9Y2J8 whole entry, looked up): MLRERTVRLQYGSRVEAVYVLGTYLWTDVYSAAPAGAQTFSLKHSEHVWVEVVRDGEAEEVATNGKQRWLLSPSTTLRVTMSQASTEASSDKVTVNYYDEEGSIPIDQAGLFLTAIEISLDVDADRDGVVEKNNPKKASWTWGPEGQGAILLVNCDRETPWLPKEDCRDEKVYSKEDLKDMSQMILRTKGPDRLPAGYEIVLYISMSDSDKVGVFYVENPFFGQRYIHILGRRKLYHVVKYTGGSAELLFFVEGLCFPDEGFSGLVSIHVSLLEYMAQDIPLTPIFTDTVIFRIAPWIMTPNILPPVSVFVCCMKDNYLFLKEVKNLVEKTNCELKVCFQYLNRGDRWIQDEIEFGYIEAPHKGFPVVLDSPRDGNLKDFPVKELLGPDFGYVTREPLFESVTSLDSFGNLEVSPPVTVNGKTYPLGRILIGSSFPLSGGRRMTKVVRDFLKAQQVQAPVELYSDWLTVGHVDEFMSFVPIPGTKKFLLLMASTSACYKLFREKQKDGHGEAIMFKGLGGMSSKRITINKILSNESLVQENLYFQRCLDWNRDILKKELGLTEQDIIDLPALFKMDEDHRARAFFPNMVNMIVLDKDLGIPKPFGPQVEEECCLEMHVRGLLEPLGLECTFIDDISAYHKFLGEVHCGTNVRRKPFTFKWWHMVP
Sequence of Protein-arginine deiminase type-3 (Homo sapiens) (Q9ULW8 whole entry, looked up): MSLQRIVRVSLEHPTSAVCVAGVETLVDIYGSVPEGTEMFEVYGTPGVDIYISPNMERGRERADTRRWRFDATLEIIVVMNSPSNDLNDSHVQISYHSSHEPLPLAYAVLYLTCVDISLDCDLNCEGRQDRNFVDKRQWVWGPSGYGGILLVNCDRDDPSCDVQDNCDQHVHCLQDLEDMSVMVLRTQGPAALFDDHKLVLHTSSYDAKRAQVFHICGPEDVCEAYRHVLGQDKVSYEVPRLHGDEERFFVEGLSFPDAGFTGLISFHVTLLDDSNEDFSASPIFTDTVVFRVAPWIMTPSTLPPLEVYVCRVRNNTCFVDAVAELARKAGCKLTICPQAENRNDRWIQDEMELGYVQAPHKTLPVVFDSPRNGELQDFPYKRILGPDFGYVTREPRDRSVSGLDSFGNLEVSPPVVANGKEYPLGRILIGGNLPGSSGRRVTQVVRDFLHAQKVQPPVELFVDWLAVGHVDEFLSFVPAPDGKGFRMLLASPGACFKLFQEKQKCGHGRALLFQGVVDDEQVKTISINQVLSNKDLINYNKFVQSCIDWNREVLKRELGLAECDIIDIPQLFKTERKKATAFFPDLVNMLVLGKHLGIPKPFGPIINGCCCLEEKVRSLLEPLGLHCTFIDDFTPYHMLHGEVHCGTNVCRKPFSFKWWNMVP
Sequence of Protein-arginine deiminase type-1 (Homo sapiens) (Q9ULC6 whole entry, looked up): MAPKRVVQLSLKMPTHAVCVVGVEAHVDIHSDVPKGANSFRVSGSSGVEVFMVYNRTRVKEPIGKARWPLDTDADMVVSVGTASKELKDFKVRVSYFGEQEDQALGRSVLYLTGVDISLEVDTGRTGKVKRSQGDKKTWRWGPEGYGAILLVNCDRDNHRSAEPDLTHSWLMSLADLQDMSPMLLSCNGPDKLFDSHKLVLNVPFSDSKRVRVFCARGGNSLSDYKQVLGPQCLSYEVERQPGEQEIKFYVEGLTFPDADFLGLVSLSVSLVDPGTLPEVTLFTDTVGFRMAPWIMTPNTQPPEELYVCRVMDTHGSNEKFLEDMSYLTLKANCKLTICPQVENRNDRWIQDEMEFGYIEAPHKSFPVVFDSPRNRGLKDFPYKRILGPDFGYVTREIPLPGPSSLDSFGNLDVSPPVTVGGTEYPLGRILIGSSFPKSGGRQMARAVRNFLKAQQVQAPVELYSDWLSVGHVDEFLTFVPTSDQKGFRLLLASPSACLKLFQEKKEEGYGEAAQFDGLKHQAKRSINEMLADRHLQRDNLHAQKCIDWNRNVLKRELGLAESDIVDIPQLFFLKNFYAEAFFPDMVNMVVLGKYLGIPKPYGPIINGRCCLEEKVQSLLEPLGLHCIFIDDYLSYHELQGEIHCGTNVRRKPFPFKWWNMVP
Sequence of Protein-arginine deiminase type-4 (Homo sapiens) (Q9UM07 whole entry, looked up): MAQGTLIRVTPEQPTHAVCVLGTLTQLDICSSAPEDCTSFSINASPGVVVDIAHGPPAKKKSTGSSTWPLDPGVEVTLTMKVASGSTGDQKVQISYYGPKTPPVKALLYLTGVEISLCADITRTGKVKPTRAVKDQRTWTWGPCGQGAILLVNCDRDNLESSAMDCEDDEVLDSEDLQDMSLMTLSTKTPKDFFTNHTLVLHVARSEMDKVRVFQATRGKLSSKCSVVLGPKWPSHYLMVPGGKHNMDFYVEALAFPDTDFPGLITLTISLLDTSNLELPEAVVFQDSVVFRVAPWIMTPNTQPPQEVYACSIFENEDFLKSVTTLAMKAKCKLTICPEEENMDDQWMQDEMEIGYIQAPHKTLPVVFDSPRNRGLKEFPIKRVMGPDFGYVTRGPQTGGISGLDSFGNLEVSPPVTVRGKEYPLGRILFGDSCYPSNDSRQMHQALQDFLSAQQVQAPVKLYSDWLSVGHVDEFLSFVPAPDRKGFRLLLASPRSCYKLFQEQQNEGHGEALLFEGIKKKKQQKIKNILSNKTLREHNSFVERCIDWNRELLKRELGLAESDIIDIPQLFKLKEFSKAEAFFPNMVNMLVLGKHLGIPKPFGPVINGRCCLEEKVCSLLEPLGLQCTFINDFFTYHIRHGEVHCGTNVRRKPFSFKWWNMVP

The inhibition is the drop in the measured response relative to a control, in per cent. For `Cc1c(NC(=O)CSc2nccn2C)c(=O)n(-c2ccccc2)n1C`, the inhibition in assay [1] is 35% (inactive); in assay [2] it was 46% (inactive); in assay [3] it was 66%; in assay [4] it was -7% (inactive).
Turning to `Cn1c(SCC(=O)Nc2ccc(Br)cn2)nnc1C1CC1`, the inhibition in assay [1] was 19% (inactive); in assay [2] it was 17% (inactive); in assay [3], 15% (inactive); in assay [4], -19% (inactive).
The like results for `COc1ccc(CCNC(=O)c2c[nH]c3ccc(F)cc3c2=O)cc1OC` were, in that order, 35% (inactive), -15% (inactive), 33% (inactive) and 23% (inactive).
`Cc1cc(N(C)NC(=S)Nc2ccccc2)nc(C)n1`: the inhibition was 58% in assay [1], 32% (inactive) in assay [2], 5% (inactive) in assay [3] and 38% (inactive) in assay [4].
Turning to `COc1cccc2cc(C(=O)NC3CC(C)(C)NC(C)(C)C3)c(=O)oc12`, the inhibition in assay [1] was 7% (inactive); in assay [2], 15% (inactive); in assay [3] it was 31% (inactive); in assay [4], 66%.
`Cc1ccc(C2=NN=C(NC(=O)CSc3nncn3C)SC2)cc1`: the inhibition is 1% (inactive) in assay [1], 16% (inactive) in assay [2], 26% (inactive) in assay [3] and 32% (inactive) in assay [4].
Consider `Cc1nonc1OC(C)CNc1ccc([N+](=O)[O-])cc1` (centres undefined), for which the inhibition in assay [1] was 38% (inactive); in assay [2], 46% (inactive); in assay [3], 22% (inactive); in assay [4] it was 38% (inactive).
Turning to `COc1ccc(/C=N/Nc2nncn2N)cc1Br`, the inhibition is 44% (inactive) in assay [1], 30% (inactive) in assay [2], 55% in assay [3] and -24% (inactive) in assay [4].
For `Cc1ccc(-c2nc3sc(C#N)c(N)n3c(=O)c2C#N)cc1` the same measures were 16% (inactive), 32% (inactive), 38% (inactive) and 31% (inactive).
`Cc1ccc(C2CC(=O)Oc3cc(O)ccc32)cc1` (centres undefined): the inhibition in assay [1] was -2% (inactive); in assay [2] it was 40% (inactive); in assay [3], -30% (inactive); in assay [4] it was 43% (inactive).
For the compound `COc1ccc(C2=CC(c3ccc(OC)c(OC)c3)NC(=S)N2)cc1` (centres undefined), the inhibition in assay [1] is -9% (inactive); in assay [2], 37% (inactive); in assay [3], -50% (inactive); in assay [4], 36% (inactive).
For `CCN(Cc1ccc2c(c1)OCCO2)C(=O)CSc1nc(C)nc2sc(C)c(C)c12` the same measures were 24% (inactive), 43% (inactive), -38% (inactive) and 24% (inactive).
The like results for `O=C1CC(c2cccnc2)=NN1c1ccccc1` were, in that order, 34% (inactive), 37% (inactive), 4% (inactive) and 34% (inactive).
`COc1ccc(CCNC(=O)COC(=O)c2ccc(C)s2)cc1`: the inhibition in assay [1] is 40% (inactive); in assay [2] it was -2% (inactive); in assay [3], 72%; in assay [4], -38% (inactive).
Take `COc1cccc(NC(=O)CN(C)C(=O)C23CC4CC(CC(Cl)(C4)C2)C3)c1`: the inhibition is 17% (inactive) in assay [1], 13% (inactive) in assay [2], 60% in assay [3] and 13% (inactive) in assay [4].
Turning to `COc1ccc(S(=O)(=O)Nc2ccccc2C)cc1`, the inhibition was 57% in assay [1], 23% (inactive) in assay [2], 57% in assay [3] and -13% (inactive) in assay [4].
On to `Cc1cc(C)c(C#N)c(Sc2ccccc2N)n1`, for which the inhibition is 38% (inactive) in assay [1], 36% (inactive) in assay [2], 6% (inactive) in assay [3] and 5% (inactive) in assay [4].
For `O=C(CN1CCCCCC1)Nc1ccc(Br)cc1Br` the same measures were -16% (inactive), 41% (inactive), -53% (inactive) and 31% (inactive).
On to `O=C(COc1ccccc1F)N1CCN(S(=O)(=O)/C=C/c2ccccc2)CC1`, for which the inhibition in assay [1] is 25% (inactive); in assay [2], -10% (inactive); in assay [3], 42% (inactive); in assay [4], 3% (inactive).
In the case of `CCOc1nc(Nc2ccc(OC)cc2OC)nc(OCC)n1`, the inhibition was 62% in assay [1], 37% (inactive) in assay [2], 20% (inactive) in assay [3] and 46% (inactive) in assay [4].
For `COCc1cc(C)nc(SCC(=O)Nc2ccc3c(c2)n(C)c(=O)n3C)c1C#N` the same measures were 31% (inactive), 15% (inactive), 38% (inactive) and -43% (inactive).
For `Cc1cc(C)cc(NC(=S)/C(=C(\[O-])c2ccc(Cl)s2)[n+]2cccc(C)c2)c1`, the inhibition in assay [1] is 50%; in assay [2], -1% (inactive); in assay [3], -8% (inactive); in assay [4], 28% (inactive).
The like results for `O=c1cc(-c2ccc(F)cc2)[nH][nH]1` were, in that order, 28% (inactive), 33% (inactive), 37% (inactive) and 1% (inactive).
For `COc1ccc(/C=C2/C(=O)N(c3ccccc3)N=C2C)cc1` the same measures were 47% (inactive), 20% (inactive), 35% (inactive) and 35% (inactive).
For the compound `c1ccc(CCn2c3ccccc3c3nnc(SCc4ccc5nonc5c4)nc32)cc1`, the inhibition is 14% (inactive) in assay [1], 18% (inactive) in assay [2], 31% (inactive) in assay [3] and 21% (inactive) in assay [4].
For `CC(NC(=O)Nc1ccc(O)cc1)(C(F)(F)F)C(F)(F)F` the same measures were 31% (inactive), 29% (inactive), 60% and -29% (inactive).
For `CCN(CC)S(=O)(=O)c1ccc(C)c(NS(=O)(=O)c2cc(/C=C/C(=O)O)cc(OC)c2OC)c1` the same measures were 40% (inactive), 9% (inactive), 40% (inactive) and 33% (inactive).
As to `COc1ccc(OC)c(C2C(C#N)=C(N)Oc3c2c(C)nn3-c2ccc(C)cc2)c1` (centres undefined), the inhibition in assay [1] was 18% (inactive); in assay [2], 22% (inactive); in assay [3], 31% (inactive); in assay [4], -37% (inactive).
As to `Cc1oc2c(C)c(O)ccc2c(=O)c1-c1ccc2ccccc2n1`, the inhibition in assay [1] is 50%; in assay [2] it was -33% (inactive); in assay [3] it was 1% (inactive); in assay [4], 42% (inactive).
For `CC(=O)Nc1c2c3c(cccc3n(C)c1=O)C(=O)c1ccccc1-2` the same measures were 37% (inactive), -5% (inactive), 28% (inactive) and 32% (inactive).
The like results for `O=c1cc(-c2ccc(Cl)c(Cl)c2)[nH][nH]1` were, in that order, 51%, 27% (inactive), 42% (inactive) and 41% (inactive).
With `Cc1cc(C)c(C)c(S(=O)(=O)N2CCC(C(=O)N3CCCC3)CC2)c1C`, the inhibition in assay [1] is -43% (inactive); in assay [2], -32% (inactive); in assay [3] it was 39% (inactive); in assay [4] it was 22% (inactive).
The like results for `N#CCCn1[nH]c(-c2ccccc2)cc1=O` were, in that order, 29% (inactive), 47% (inactive), 32% (inactive) and 3% (inactive).
The like results for `Cc1nn(-c2cccc(Cl)c2)c2c1C(c1cccnc1)C(C#N)=C(N)O2` (centres undefined) were, in that order, 28% (inactive), 74%, 53% and -34% (inactive).
Regarding `Cc1cc(-c2nnc(SCC(=O)Nc3ccc(F)c(F)c3)n2N)n[nH]1`, the inhibition in assay [1] was 62%; in assay [2], 43% (inactive); in assay [3], 51%; in assay [4], -20% (inactive).
For `COc1ccc(-c2cc(=O)n(CCC#N)[nH]2)cc1` the same measures were 17% (inactive), 17% (inactive), 32% (inactive) and 35% (inactive).
